ChEMBL document CHEMBL1149632, “New cytotoxic diterpenylnaphthohydroquinone derivatives obtained from a natural diterpenoid” (2007)

Columns and labels:
Format in all cases: functional
HT-29 = experiment: Antineoplastic cytotoxicity against human HT29 cells after 72 hrs by SRB method; settings: HT-29, 72 h
How it was run: (§1)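 Cells seeded at 5 × 10^3 per well in RPMI and left to attach for 18 h in drug-free medium. Compounds were then added in DMSO/H2O (3:7) and exposed for 72 h. Cells were fixed with cold 50% TCA for 60 min at 4 °C and stained with 0.4% SRB in 1% acetic acid for 10 min at rt. Bound dye was solubilised in Tris and read at 490 nm. GI50 from 100×[(T−T0)/(C−T0)]=50.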

[1] = Antineoplastic cytotoxicity against human MEL28 cells after 72 hrs by SRB method; settings: SK-MEL-28, 72 h; how it was run: as §1
A549 = experiment: Antineoplastic cytotoxicity against human A549 cells after 72 hrs by SRB method; settings: A549, 72 h; how it was run: as §1

Compound: C=C1CC[C@@H]2[C@](C)(CCC[C@]2(C)C(=O)OC)[C@]1(O)CCc1ccc2c(OCc3ccccc3)ccc(OCc3ccccc3)c2c1
- GI50 (HT-29): 12.4 µM
- GI50 [1]: 9 µM
- GI50 (A549): 12.4 µM

Compound: C=C1CC[C@@H]2[C@](C)(CCC[C@]2(C)C(=O)O)[C@H]1CCc1ccc2c(OC(C)=O)ccc(OC(C)=O)c2c1
- GI50 (HT-29): 0.24 µM
- GI50 [1]: 0.24 µM
- GI50 (A549): 0.24 µM

Compound: C=C1CC[C@@H]2[C@](C)(CCC[C@]2(C)C(=O)O)[C@H]1CCc1ccc2c(c1)C(=O)C=CC2=O
- GI50 (HT-29): 5.7 µM
- GI50 [1]: 5.7 µM
- GI50 (A549): > 7.4 µM

Compound: C=C1[C@H](O)C[C@@H]2[C@](C)(CCC[C@]2(C)C(=O)OC)[C@H]1CCc1ccc2c(OC)ccc(OC)c2c1
- GI50 (HT-29): > 6.4 µM
- GI50 [1]: > 6.4 µM
- GI50 (A549): > 6.4 µM

Compound: C=C1CC[C@@H]2[C@](C)(CCC[C@]2(C)C(=O)OC)[C@H]1CCc1ccc2c(OC)ccc(OC)c2c1
- GI50 (HT-29): > 6.7 µM
- GI50 [1]: > 6.7 µM
- GI50 (A549): > 6.7 µM

Compound: C=C1[C@H](O)C[C@@H]2[C@](C)(CCC[C@]2(C)C(=O)OC)[C@H]1CCc1ccc2c(OC(C)=O)ccc(OC(C)=O)c2c1
- GI50 (HT-29): 1 µM
- GI50 (A549): 1.6 µM

Compound: C=C1CC[C@@H]2[C@](C)(CCC[C@]2(C)C(=O)OC)[C@H]1CCc1ccc2c(OCc3ccccc3)ccc(OCc3ccccc3)c2c1
- GI50 (HT-29): > 5 µM
- GI50 [1]: > 5 µM
- GI50 (A549): > 5 µM

Compound: COC(=O)[C@@]1(C)CCC[C@]2(C)C(CCc3ccc4c(OC(C)=O)ccc(OC(C)=O)c4c3)=C(C)C(=O)C[C@@H]12
- GI50 (HT-29): 0.19 µM
- GI50 (A549): 0.19 µM

Compound: C=C1CC[C@H]2[C@@](C)(CCC[C@@]2(C)C(=O)OC)[C@@H]1CCc1ccc2c(c1)C(=O)c1cc(CC[C@H]3C(=C)CC[C@@H]4[C@]3(C)CCC[C@]4(C)C(=O)OC)ccc1C2=O
- GI50 (HT-29): > 4.1 µM
- GI50 [1]: > 4.1 µM
- GI50 (A549): > 4.1 µM

Compound: C=C1C(=O)C[C@@H]2[C@](C)(CCC[C@]2(C)C(=O)OC)[C@H]1CCc1ccc2c(OCc3ccccc3)ccc(OCc3ccccc3)c2c1
- GI50 (HT-29): 8.1 µM
- GI50 (A549): 14.8 µM

Compound: C=C1CC[C@@H]2[C@](C)(CCC[C@]2(C)C(=O)OCc2ccccc2)[C@H]1CCc1ccc2c(OCc3ccccc3)ccc(OCc3ccccc3)c2c1
- GI50 (HT-29): 4.4 µM
- GI50 (A549): 6.5 µM

Compound: C=C1CC[C@@H]2[C@](C)(CCC[C@]2(C)C(=O)OC)[C@H]1CCc1ccc2c(OC(C)=O)ccc(OC(C)=O)c2c1
- GI50 (HT-29): 0.5 µM
- GI50 [1]: 0.12 µM
- GI50 (A549): 0.12 µM

Compound: C=C1CC[C@@H]2[C@](C)(CCC[C@]2(C)C(=O)OC)[C@H]1/C=C/c1ccc2c(OC)ccc(OC)c2c1
- GI50 (HT-29): > 22.3 µM
- GI50 (A549): > 22.3 µM

Compound: C=C1CC[C@@H]2[C@](C)(CCC[C@]2(C)C(=O)OC)[C@]1(O)CCc1ccc2c(OC)ccc(OC)c2c1
- GI50 (HT-29): > 21.5 µM
- GI50 (A549): > 21.5 µM

Compound: COC(=O)[C@@]1(C)CCC[C@]2(C)C(CCc3ccc4c(OCc5ccccc5)ccc(OCc5ccccc5)c4c3)=C(C)CC[C@@H]12
- GI50 (HT-29): > 16.6 µM
- GI50 (A549): 15.2 µM

Compound: C=C1[C@H](O)C[C@@H]2[C@](C)(CCC[C@]2(C)C(=O)OC)[C@H]1CCc1ccc2c(OCc3ccccc3)ccc(OCc3ccccc3)c2c1
- GI50 (HT-29): > 4.9 µM
- GI50 [1]: > 4.9 µM
- GI50 (A549): > 4.9 µM

Compound: C=C1C(=O)C[C@@H]2[C@](C)(CCC[C@]2(C)C(=O)OC)[C@H]1CCc1ccc2c(OC(C)=O)ccc(OC(C)=O)c2c1
- GI50 (HT-29): 4.4 µM
- GI50 (A549): 2.3 µM

Compound: C=C1CC[C@@H]2[C@](C)(CCC[C@]2(C)C(=O)OC)[C@H]1CCC1=CCc2c(OC(C)=O)ccc(OC(C)=O)c2C1
- GI50 (HT-29): 1.38 µM
- GI50 [1]: 0.68 µM
- GI50 (A549): 0.51 µM

Compound: COC(=O)[C@@]1(C)CCC[C@]2(C)C(CCc3ccc4c(OC)ccc(OC)c4c3)=C(C)CC[C@@H]12
- GI50 (HT-29): > 6.7 µM
- GI50 [1]: > 6.7 µM
- GI50 (A549): > 6.7 µM

Compound: COC(=O)[C@@]1(C)CCC[C@]2(C)C(CCc3ccc4c(OC)ccc(OC)c4c3)=C(OOC(C)(C)C)CC[C@@H]12
- GI50 (HT-29): > 18.6 µM
- GI50 [1]: > 18.6 µM
- GI50 (A549): > 18.6 µM

Compound: C=C1C(=O)C[C@@H]2[C@](C)(CCC[C@]2(C)C(=O)OC)[C@H]1CCc1ccc2c(OC)ccc(OC)c2c1
- GI50 (HT-29): 3.2 µM
- GI50 (A549): 3.7 µM

Compound: COC(=O)[C@@]1(C)CCC[C@]2(C)C(CCc3ccc4c(OC(C)=O)ccc(OC(C)=O)c4c3)=C(C)CC[C@@H]12
- GI50 (HT-29): 0.24 µM
- GI50 (A549): 0.24 µM

Compound: C=C1CC[C@@H]2[C@](C)(CCC[C@]2(C)C(=O)OC)[C@H]1CCc1ccc2c(c1)C(=O)C=CC2=O
- GI50 (HT-29): 0.2 µM
- GI50 [1]: 0.2 µM
- GI50 (A549): 0.2 µM

Compound: COC(=O)[C@@]1(C)CCC[C@]2(C)C(CCc3ccc4c(OC(C)=O)ccc(OC(C)=O)c4c3)=C(C)[C@@H](O)C[C@@H]12
- GI50 (HT-29): 4.8 µM
- GI50 (A549): 4.8 µM

Compound: C=C1CC[C@@H]2[C@](C)(CCC[C@]2(C)C(=O)O)[C@H]1CCC1=CCc2c(OC(C)=O)ccc(OC(C)=O)c2C1
- GI50 (HT-29): 10.1 µM
- GI50 [1]: 5 µM
- GI50 (A549): 2.5 µM
